{"source": "ChEMBL document CHEMBL4765236", "about": "“Insights into the Antimicrobial Activity and Cytotoxicity of Engineered α-Helical Peptide Amphiphiles” (J Med Chem, 2016)", "key": {"Cell membrane [1]": {"test_system": "Cell membrane", "test": "Induction of outer membrane permeabilization in Escherichia coli O157:H7 CICC 21530 assessed as increase in fluorescence intensity at 7.5 uM by NPN-dye based fluorescence assay", "type": "subcellular"}, "Cell membrane [2]": {"test_system": "Cell membrane", "test": "Induction of cell membrane disruption in Escherichia coli O157:H7 CICC 21530 assessed as propidium iodide-positive cells at 1 times MIC measured after 30 mins by flow cytometry analysis (reference value: 5.7 %)", "type": "subcellular"}, "Cell membrane [3]": {"test_system": "Cell membrane", "test": "Induction of cell membrane disruption in Escherichia coli O157:H7 CICC 21530 assessed as propidium iodide-positive cells at 0.5 times MIC measured after 30 mins by flow cytometry analysis (reference value: 5.7 %)", "type": "subcellular"}, "Cell membrane [4]": {"test_system": "Cell membrane", "test": "Induction of cell membrane disruption in Escherichia coli O157:H7 CICC 21530 assessed as propidium iodide-positive cells at 2 times MIC measured after 30 mins by flow cytometry analysis (reference value: 5.7 %)", "type": "subcellular"}, "Cell membrane [5]": {"test_system": "Cell membrane", "test": "Induction of cell membrane disruption in Escherichia coli O157:H7 CICC 21530 assessed as propidium iodide-positive cells measured after 30 mins by flow cytometry analysis", "type": "subcellular"}, "Staphylococcus aureus [6]": {"test_system": "Staphylococcus aureus", "test": "Induction of morphological changes in Staphylococcus aureus ATCC 29213 assessed as membrane stunting at 1 times MIC after 60 mins by SEM analysis", "type": "functional, organism-based", "outline": "(§1)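 S. aureus grown to exponential phase in MHB at 37 °C with shaking at 220 rpm. Cells washed twice in PBS, resuspended to OD600 0.2, then exposed to peptide at 1× MIC for 60 min at 37 °C; untreated cells served as control. Cells were pelleted, PBS-washed, fixed overnight in 2.5% glutaraldehyde at 4 °C, dehydrated through graded ethanol then tert-butanol, and imaged by SEM.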"}, "Escherichia coli [7]": {"test_system": "Escherichia coli", "test": "Induction of morphological changes in Escherichia coli O157:H7 CICC 21530 assessed as membrane stunting at 1 times MIC after 60 mins by SEM analysis", "type": "functional, organism-based"}, "Escherichia coli [8]": {"test_system": "Escherichia coli", "test": "Induction of morphological changes in Escherichia coli O157:H7 CICC 21530 assessed as membrane blebbing at 1 times MIC after 60 mins by SEM analysis", "type": "functional, organism-based"}, "Staphylococcus aureus [9]": {"test_system": "Staphylococcus aureus", "test": "Induction of morphological changes in Staphylococcus aureus ATCC 29213 assessed as membrane blebbing at 1 times MIC after 60 mins by SEM analysis", "type": "functional, organism-based", "outline": "as §1"}, "HepG2 [10]": {"test_system": "HepG2", "test": "Induction of cell cycle arrest in human HepG2 cells assessed as accumulation at Go/G1 phase at 32 uM incubated for 24 hrs by annexin-V/FITC staining-based FACS flow cytometry analysis (reference value: 54.61 %)", "type": "functional"}, "HepG2 [11]": {"test_system": "HepG2", "test": "Induction of cell cycle arrest in human HepG2 cells assessed as accumulation at sub-G1 phase at 64 uM incubated for 24 hrs by annexin-V/FITC staining-based FACS flow cytometry analysis (reference value: 0.07%)", "type": "functional"}, "HepG2 [12]": {"test_system": "HepG2", "test": "Induction of cell cycle arrest in human HepG2 cells assessed as accumulation at Go/G1 phase at 64 uM incubated for 24 hrs by annexin-V/FITC staining-based FACS flow cytometry analysis (reference value: 54.61 %)", "type": "functional"}, "HepG2 [13]": {"test_system": "HepG2", "test": "Induction of cell cycle arrest in human HepG2 cells assessed as accumulation at S phase at 32 uM incubated for 24 hrs by annexin-V/FITC staining-based FACS flow cytometry analysis (reference value: 20.51 %)", "type": "functional"}, "HepG2 [14]": {"test_system": "HepG2", "test": "Induction of cell cycle arrest in human HepG2 cells assessed as accumulation at S phase at 64 uM incubated for 24 hrs by annexin-V/FITC staining-based FACS flow cytometry analysis (reference value: 20.51 %)", "type": "functional"}, "HepG2 [15]": {"test_system": "HepG2", "test": "Induction of cell cycle arrest in human HepG2 cells assessed as accumulation at G2/M phase at 32 uM incubated for 24 hrs by annexin-V/FITC staining-based FACS flow cytometry analysis (reference value: 28.75 %)", "type": "functional"}, "HepG2 [16]": {"test_system": "HepG2", "test": "Induction of cell cycle arrest in human HepG2 cells assessed as accumulation at G2/M phase at 64 uM incubated for 24 hrs by annexin-V/FITC staining-based FACS flow cytometry analysis (reference value: 28.75 %)", "type": "functional"}, "HepG2 [17]": {"test_system": "HepG2", "test": "Induction of ROS generation in human HepG2 cells assessed as increase in fluorescence intensity up to 32 uM incubated for 8 hrs by DCFH-DA staining-based fluorescence analysis", "type": "functional, cell-based", "settings": "dose microM <=32, time 8.0 hrs"}, "Staphylococcus aureus [18]": {"test_system": "Staphylococcus aureus", "test": "Induction of morphological changes in Staphylococcus aureus ATCC 29213 assessed as membrane destruction at 1 times MIC after 60 mins by SEM analysis", "type": "functional, organism-based", "outline": "as §1"}, "Escherichia coli [19]": {"test_system": "Escherichia coli", "test": "Induction of morphological changes in Escherichia coli O157:H7 CICC 21530 assessed as membrane creeping at 1 times MIC after 60 mins by SEM analysis", "type": "functional, organism-based"}, "Escherichia coli [20]": {"test_system": "Escherichia coli", "test": "Induction of morphological changes in Escherichia coli O157:H7 CICC 21530 assessed as membrane destruction at 1 times MIC after 60 mins by SEM analysis", "type": "functional, organism-based"}, "[21]": {"test": "Drug localization in cytoplasm of human HepG2 cells assessed as fluorescent signal in presence of FITC-labelled peptide at 32 uM measured up to 8 hrs by DAPI staining based confocal microscopy", "type": "ADME, subcellular", "settings": "hepg2, 8 h", "outline": "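HepG2 cells incubated with FITC-labelled peptide at 32 µM. Fluorescence distribution imaged by confocal laser-scanning microscopy at intervals (1, 4 and 8 h).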"}, "HepG2 [22]": {"test_system": "HepG2", "test": "Induction of morphological changes in human HepG2 cells assessed as cell disruption at 32 uM after 24 hrs by SEM analysis", "type": "functional, cell-based"}, "HepG2 [23]": {"test_system": "HepG2", "test": "Induction of morphological changes in human HepG2 cells assessed as shriveled cells at 32 uM after 24 hrs by SEM analysis", "type": "functional, cell-based"}, "HepG2 [24]": {"test_system": "HepG2", "test": "Induction of apoptosis in human HepG2 cells assessed as nuclei condensation at 32 uM incubated for 2 to 4 hrs by DAPI-staining based confocal microscopy analysis", "type": "functional, cell-based", "settings": "time 2-4 hrs", "outline": "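HepG2 cells treated with 32 µM peptide for 2, 4 or 8 h and stained with DAPI. Nuclear morphology imaged by confocal microscopy, with untreated cells as control.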"}, "HepG2 [25]": {"test_system": "HepG2", "test": "Induction of ROS generation in human HepG2 cells assessed as increase in visual fluorescence intensity up to 32 uM measured at 2 hr by DCFH-DA staining-based fluorescence analysis", "type": "functional, cell-based", "settings": "dose microM <=32, time 2.0 hrs"}, "Escherichia coli [26]": {"test_system": "Escherichia coli", "test": "Bactericidal activity against Escherichia coli O157:H7 CICC 21530 assessed as bacterial killing at 1 times MIC measured within 5 mins by time kill assay", "type": "functional, organism-based", "settings": "time min <5"}, "Staphylococcus aureus [27]": {"test_system": "Staphylococcus aureus", "test": "Bactericidal activity against Staphylococcus aureus ATCC 29213 assessed as bacterial killing at 1 times MIC measured within 5 mins by time kill assay", "type": "functional, organism-based", "settings": "time min <5", "outline": "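Log-phase S. aureus 29213 exposed to peptide at 1 × MIC in 10 mM PBS pH 7.4 at 37 °C for 0-90 min. Aliquots taken at fixed intervals, diluted and plated on nutrient agar, and colonies counted after 18 h at 37 °C. Average of three independent assays.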"}}, "note": "The source made the active and inactive calls. The calls are words filed in the database; no cut-off is given here."}
{"substance": "H-WGEAFSAGVHRLANGGNG-NH2", "values": [{"measurement": "Activity", "setting": "Cell membrane [1]", "value": "inactive"}, {"measurement": "Activity", "setting": "Cell membrane [2]", "value": 22.9, "unit": "%"}, {"measurement": "Activity", "setting": "Cell membrane [3]", "value": 14.3, "unit": "%"}, {"measurement": "Activity", "setting": "Cell membrane [4]", "value": 27.7, "unit": "%"}, {"measurement": "Activity", "setting": "Cell membrane [5]", "value": "Dose-dependent effect"}, {"measurement": "Activity", "setting": "Staphylococcus aureus [6]", "value": "Active"}, {"measurement": "Activity", "setting": "Escherichia coli [7]", "value": "Active"}, {"measurement": "Activity", "setting": "Escherichia coli [8]", "value": "Active"}, {"measurement": "Activity", "setting": "Staphylococcus aureus [9]", "value": "Active"}, {"measurement": "Activity", "setting": "HepG2 [10]", "value": 52.45, "unit": "%"}, {"measurement": "Activity", "setting": "HepG2 [11]", "value": 2.26, "unit": "%"}, {"measurement": "Activity", "setting": "HepG2 [12]", "value": 34.77, "unit": "%"}, {"measurement": "Activity", "setting": "HepG2 [13]", "value": 25.26, "unit": "%"}, {"measurement": "Activity", "setting": "HepG2 [14]", "value": 31.61, "unit": "%"}, {"measurement": "Activity", "setting": "HepG2 [15]", "value": 29.33, "unit": "%"}, {"measurement": "Activity", "setting": "HepG2 [16]", "value": 30.85, "unit": "%"}, {"measurement": "Activity", "setting": "HepG2 [17]", "value": "inactive"}, {"measurement": "Activity", "setting": "Staphylococcus aureus [18]", "value": "Active"}, {"measurement": "Activity", "setting": "Escherichia coli [19]", "value": "Active"}, {"measurement": "Activity", "setting": "Escherichia coli [20]", "value": "Active"}]}
{"substance": "H-WLRAFRRLVRRLARLLRR-NH2", "values": [{"measurement": "Drug uptake", "setting": "[21]", "value": "Not Active"}]}
{"substance": "H-WLRAFRRLVRRLARGLRR-NH2", "values": [{"measurement": "Activity", "setting": "Cell membrane [2]", "value": 91.1, "unit": "%"}, {"measurement": "Activity", "setting": "Cell membrane [3]", "value": 78.9, "unit": "%"}, {"measurement": "Activity", "setting": "Cell membrane [4]", "value": 98, "unit": "%"}, {"measurement": "Activity", "setting": "Cell membrane [5]", "value": "Dose-dependent effect"}, {"measurement": "Activity", "setting": "Staphylococcus aureus [6]", "value": "Active"}, {"measurement": "Activity", "setting": "Escherichia coli [7]", "value": "Active"}, {"measurement": "Activity", "setting": "Escherichia coli [8]", "value": "Active"}, {"measurement": "Activity", "setting": "Staphylococcus aureus [9]", "value": "Active"}, {"measurement": "Activity", "setting": "HepG2 [22]", "value": "Active"}, {"measurement": "Activity", "setting": "HepG2 [10]", "value": 21.35, "unit": "%"}, {"measurement": "Activity", "setting": "HepG2 [23]", "value": "Active"}, {"measurement": "Activity", "setting": "HepG2 [11]", "value": 77.66, "unit": "%"}, {"measurement": "Activity", "setting": "HepG2 [12]", "value": 5.83, "unit": "%"}, {"measurement": "Activity", "setting": "HepG2 [13]", "value": 33.17, "unit": "%"}, {"measurement": "Activity", "setting": "HepG2 [14]", "value": 11.48, "unit": "%"}, {"measurement": "Activity", "setting": "HepG2 [15]", "value": 21.23, "unit": "%"}, {"measurement": "Activity", "setting": "HepG2 [16]", "value": 5.67, "unit": "%"}, {"measurement": "Activity", "setting": "HepG2 [24]", "value": "Active"}, {"measurement": "Activity", "setting": "HepG2 [25]", "value": "Active"}, {"measurement": "Activity", "setting": "Escherichia coli [26]", "value": "Active"}, {"measurement": "Activity", "setting": "Staphylococcus aureus [18]", "value": "Active"}, {"measurement": "Activity", "setting": "Escherichia coli [19]", "value": "Active"}, {"measurement": "Activity", "setting": "Escherichia coli [20]", "value": "Active"}, {"measurement": "Activity", "setting": "Staphylococcus aureus [27]", "value": "Active"}]}
